Legend:
CAG myeloma cells = assay: Caspase3/7-GLO apoptosis assay, CAG; format: cell-based, human
Outline: (§1)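 Myeloma cells in complete medium were pre-treated for 1 hr with JNK inhibitor or DMSO vehicle, then given or not given 30 μM test peptide, for 9 hr total. Caspase 3/7 activity was read by Caspase3/7-GLO luminescence and expressed as fold increase over vehicle alone (set to 1.0).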

MM.1R myeloma cells = assay: Caspase3/7-GLO apoptosis assay, MM.1R; format: cell-based, human; details: MM.1R cells
Outline: as §1

[1] = target: IGF1R and αvβ5 integrin complex with Sdc1 (Homo sapiens, UniProt P06756+P08069+P18084); assay: Immunoprecipitation of Sdc1 with competing SSTN peptides; format: binding
Chain of IGF1R and αvβ5 integrin complex with Sdc1 (P08069 31-736 limits assumed): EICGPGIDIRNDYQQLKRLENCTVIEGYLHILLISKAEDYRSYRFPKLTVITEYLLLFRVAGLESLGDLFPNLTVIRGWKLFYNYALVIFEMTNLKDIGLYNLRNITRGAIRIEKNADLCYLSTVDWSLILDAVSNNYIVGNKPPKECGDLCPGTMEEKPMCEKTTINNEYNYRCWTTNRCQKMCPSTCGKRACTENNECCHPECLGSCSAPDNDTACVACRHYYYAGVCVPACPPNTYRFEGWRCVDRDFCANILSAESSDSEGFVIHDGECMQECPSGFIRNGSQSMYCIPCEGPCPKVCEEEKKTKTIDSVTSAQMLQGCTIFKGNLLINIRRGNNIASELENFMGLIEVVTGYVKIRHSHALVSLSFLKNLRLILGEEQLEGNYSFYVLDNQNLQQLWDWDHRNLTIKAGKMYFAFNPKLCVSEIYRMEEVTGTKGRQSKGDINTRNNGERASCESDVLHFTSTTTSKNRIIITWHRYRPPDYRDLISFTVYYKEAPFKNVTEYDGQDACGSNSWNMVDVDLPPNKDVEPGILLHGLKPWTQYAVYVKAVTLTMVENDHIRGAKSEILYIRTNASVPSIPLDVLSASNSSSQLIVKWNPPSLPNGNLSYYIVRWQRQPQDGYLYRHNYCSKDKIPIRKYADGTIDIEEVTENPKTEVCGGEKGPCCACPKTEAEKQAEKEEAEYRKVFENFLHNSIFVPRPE
Chain of IGF1R and αvβ5 integrin complex with Sdc1 (P08069 741-1367 limits assumed): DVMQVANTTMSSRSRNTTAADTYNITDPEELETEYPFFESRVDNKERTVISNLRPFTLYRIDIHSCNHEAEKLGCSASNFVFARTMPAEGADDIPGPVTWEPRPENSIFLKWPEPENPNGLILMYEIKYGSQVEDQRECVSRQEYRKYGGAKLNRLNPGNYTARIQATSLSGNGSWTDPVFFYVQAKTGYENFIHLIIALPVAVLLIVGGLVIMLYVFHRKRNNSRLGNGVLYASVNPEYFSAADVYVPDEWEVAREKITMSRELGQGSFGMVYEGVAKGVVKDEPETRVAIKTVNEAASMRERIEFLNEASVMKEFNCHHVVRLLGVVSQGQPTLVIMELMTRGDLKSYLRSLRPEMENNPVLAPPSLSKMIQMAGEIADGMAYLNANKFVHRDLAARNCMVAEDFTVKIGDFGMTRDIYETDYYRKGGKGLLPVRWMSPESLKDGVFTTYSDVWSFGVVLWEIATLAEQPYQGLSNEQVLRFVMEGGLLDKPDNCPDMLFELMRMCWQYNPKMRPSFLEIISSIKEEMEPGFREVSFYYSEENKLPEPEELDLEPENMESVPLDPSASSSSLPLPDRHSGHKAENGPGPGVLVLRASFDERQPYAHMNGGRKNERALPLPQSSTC
Chain of IGF1R and αvβ5 integrin complex with Sdc1 (P06756 31-889 limits assumed): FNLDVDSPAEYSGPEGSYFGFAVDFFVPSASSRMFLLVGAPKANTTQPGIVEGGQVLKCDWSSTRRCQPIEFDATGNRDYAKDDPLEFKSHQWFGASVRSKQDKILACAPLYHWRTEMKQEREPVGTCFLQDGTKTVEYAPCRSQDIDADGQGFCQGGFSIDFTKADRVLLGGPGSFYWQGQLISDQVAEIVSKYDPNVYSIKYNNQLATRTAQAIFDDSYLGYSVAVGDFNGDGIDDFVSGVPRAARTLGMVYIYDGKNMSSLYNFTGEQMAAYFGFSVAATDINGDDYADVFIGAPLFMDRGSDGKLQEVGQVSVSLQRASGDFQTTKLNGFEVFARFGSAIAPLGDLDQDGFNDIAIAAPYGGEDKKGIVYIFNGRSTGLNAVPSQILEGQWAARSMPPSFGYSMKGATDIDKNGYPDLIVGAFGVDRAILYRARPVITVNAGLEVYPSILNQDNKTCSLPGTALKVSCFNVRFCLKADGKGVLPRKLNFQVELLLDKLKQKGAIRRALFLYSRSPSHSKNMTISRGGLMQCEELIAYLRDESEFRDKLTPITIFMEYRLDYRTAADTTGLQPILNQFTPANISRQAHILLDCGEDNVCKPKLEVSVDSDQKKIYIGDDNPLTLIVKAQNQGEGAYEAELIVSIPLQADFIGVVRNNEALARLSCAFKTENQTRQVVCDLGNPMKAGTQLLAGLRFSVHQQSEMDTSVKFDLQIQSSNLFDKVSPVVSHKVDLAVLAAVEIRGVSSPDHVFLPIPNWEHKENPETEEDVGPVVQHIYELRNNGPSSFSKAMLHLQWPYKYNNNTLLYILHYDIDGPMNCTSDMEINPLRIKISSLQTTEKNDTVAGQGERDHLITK
Chain of IGF1R and αvβ5 integrin complex with Sdc1 (P06756 891-1048 limits assumed): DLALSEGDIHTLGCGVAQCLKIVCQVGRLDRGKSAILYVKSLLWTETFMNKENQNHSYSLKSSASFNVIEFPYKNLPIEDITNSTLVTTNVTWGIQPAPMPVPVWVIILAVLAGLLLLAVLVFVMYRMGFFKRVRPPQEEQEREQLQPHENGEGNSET
Chain of IGF1R and αvβ5 integrin complex with Sdc1 (P18084 24-799): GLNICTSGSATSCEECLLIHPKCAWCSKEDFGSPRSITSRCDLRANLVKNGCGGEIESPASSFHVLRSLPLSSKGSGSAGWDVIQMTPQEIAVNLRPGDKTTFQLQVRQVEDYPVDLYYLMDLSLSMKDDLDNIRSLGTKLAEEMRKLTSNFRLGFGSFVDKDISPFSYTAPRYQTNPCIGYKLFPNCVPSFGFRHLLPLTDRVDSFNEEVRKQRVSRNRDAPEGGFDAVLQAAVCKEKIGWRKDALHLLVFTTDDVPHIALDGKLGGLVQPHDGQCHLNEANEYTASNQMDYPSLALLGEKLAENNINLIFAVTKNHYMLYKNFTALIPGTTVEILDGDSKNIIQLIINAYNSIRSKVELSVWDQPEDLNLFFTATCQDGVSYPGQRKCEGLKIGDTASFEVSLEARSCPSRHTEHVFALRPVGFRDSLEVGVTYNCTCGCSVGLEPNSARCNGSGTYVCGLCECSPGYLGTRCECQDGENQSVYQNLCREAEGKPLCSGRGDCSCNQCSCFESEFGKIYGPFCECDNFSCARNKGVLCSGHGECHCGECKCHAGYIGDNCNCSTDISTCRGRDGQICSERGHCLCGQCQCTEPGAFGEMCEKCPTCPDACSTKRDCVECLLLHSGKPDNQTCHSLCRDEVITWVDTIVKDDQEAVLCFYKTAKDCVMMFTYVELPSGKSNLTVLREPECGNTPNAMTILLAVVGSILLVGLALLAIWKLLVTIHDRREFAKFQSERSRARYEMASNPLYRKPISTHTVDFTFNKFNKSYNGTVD
Outline: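 CAG cell lysates from suspension culture were immunoprecipitated with isotype-matched control mIgG1 or mAbs to Sdc1 (B-A38), αvβ5 integrin (P1F6) and/or IGF1R (JBW902), in the presence of test peptide (1 μM) or a variant peptide (1, 3 or 10 μM). Precipitates were probed for Sdc1, IGF1R and αvβ5 integrin.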

[2] = tested on: CAG, RPMI-8226, KMS-12, U266, MM.1R myeloma cells; assay: Cell growth assay, human myeloma cells; format: cell-based; details: three-day growth assay, relative to SSTNIGF1R
Outline: (§2)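 Myeloma cells (2.5 × 10^4/well) were grown in RPMI 1640 with 4 mM L-glutamine, 10% FBS and 0.05 mM β-mercaptoethanol; CAG cells also received 40 μg/mL Geneticin. Cells were grown with 30 μM test peptide or its variant for 3 days at 37 °C, 7.5% CO2. Cell number was read by CellTiter-GLO as % increase relative to untreated cells.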

HUVEC endothelial cells = assay: Cell growth assay, HUVEC; format: cell-based, human; details: 30 μM peptide, 3 days, Sdc1-positive HUVEC
Outline: (§3)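 Endothelial cells (1–2 × 10^3/well) were grown in complete medium with 30 μM test peptide or its variant for 3 days at 37 °C, 7.5% CO2. Cell number was read by CellTiter-GLO and expressed as % increase relative to untreated cells.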

HMEC-1 endothelial cells = assay: Cell growth assay, HMEC-1; format: cell-based, human; details: 30 μM peptide, 3 days
Outline: as §3

CAG myeloma xenografts = assay: CAG myeloma xenograft growth and tumor angiogenesis in nude mice; format: in vivo, mouse; details: Alzet pump 3.65 mg/kg/day, 4 weeks
P3X63Ag8 myeloma cells = assay: Cell growth assay, mouse myeloma cells; format: cell-based; details: 30 μM peptide, three-day treatment, complete medium
Outline: as §2

HUVEC(Sdc1−) = assay: Cell growth assay, HUVEC isolate lacking Sdc1; format: cell-based, human; details: 30 μM peptide, 3 days
Outline: as §3

[3] = tested on: UM-SCC47, SCC25, MDA-MB-468, MDA-MB-231, MCF-7 and SKBr3 carcinoma cells; assay: Cell growth assay, head and neck and breast carcinoma cell panel; format: cell-based, human; details: 3, 10 or 30 μM peptide, 3 days
Outline: (§4)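 Adherent cells (1–2 × 10^3/well) were grown with 3, 10 or 30 μM test peptide for 3 days at 37 °C. Carcinoma lines were kept in DMEM with 4 mM L-glutamine, 10% FBS and penicillin/streptomycin; SCC lines also received 1 μg/mL hydrocortisone. Cell number was read by CellTiter-GLO as % increase relative to untreated cells.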

HaCaT keratinocytes = assay: Cell growth assay, HaCaT; format: cell-based, human; details: 3, 10 or 30 μM peptide, 3 days
Outline: as §4

[4] = tested on: MCF10A breast epithelial cells; assay: Cell growth assay, MCF10A; format: cell-based, human; details: 3, 10 or 30 μM peptide, 3 days
Outline: as §4

CAG cells = assay: ApoTox-GLO viability/apoptosis and TUNEL assay in CAG cells; format: cell-based, human; details: 24 hr
Outline: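 CAG cells (2.5 × 10^4/well) were grown in complete medium with 1–30 μM test peptide for 24 hr at 37 °C. Viability and caspase activation/apoptosis were read by ApoTox-GLO as % of untreated cells.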

ASK1 = format: cell-based, human; details: CAG and MM.1R cells, 10 μM
Outline: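 ASK1 or Sdc1 was immunoprecipitated from cell lysates (0.5–1.0 mg input per sample), with or without competing test peptide. Lysis buffer contained protease and phosphatase inhibitors. Blots were probed for co-precipitated ASK1 and Sdc1, total ASK1, and phospho-ASK1 (pThr838/Thr845, pSer83, pSer966/Ser967).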

[5] = tested on: CAG and MM.1R myeloma cells; assay: Stress and apoptosis marker antibody array, myeloma cells; format: cell-based, human; details: CAG and MM.1R cells, 30 μM, over 9 hr
HUVECs = assay: Stress and apoptosis marker antibody array, HUVEC; format: cell-based, human; details: 30 μM, 24 hr
[6] = tested on: MDA-MB-231 breast carcinoma cells; assay: Stress and apoptosis marker antibody array, MDA-MB-231; format: cell-based, human; details: MDA-MB-231, 30 μM, up to 24 hr; compared with HUVEC response
Outline: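 MDA-MB-231 cells in complete medium were treated with or without 30 μM test peptide for 1, 3, 9 or 24 hr. Whole-cell lysates from equal cell equivalents were run on a stress and apoptosis signalling antibody array. Relative fluorescence at 700 nm was read per target, in two separate experiments.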

[7] = Peptide stability in mouse serum; format: in vitro ADME; details: data not shown
[8] = Peptide stability in bovine serum; format: in vitro ADME; details: data not shown
[9] = 1 μM JNK-IN-8 with 30 μM SSTNIGF1R, 9 hr
[10] = 10 μM SP600125 with SSTNIGF1R, data not shown

Cc1cc(NC(=O)c2cccc(NC(=O)/C=C/CN(C)C)c2)ccc1Nc1nccc(-c2cccnc2)n1 [JNK-IN-8]
block of SSTNIGF1R-induced caspase 3/7 activation (CAG myeloma cells; [9]): complete block
block of SSTNIGF1R-induced caspase 3/7 activation (MM.1R myeloma cells; [9]): complete block

Oc1c2ccccc2c2c3c(cccc13)N=N2 [SP600125]
block of SSTNIGF1R-induced caspase 3/7 activation (CAG myeloma cells; [10]): Near identical results
block of SSTNIGF1R-induced caspase 3/7 activation (MM.1R myeloma cells; [10]): Near identical results

SSTNIGF1R-T: truncated synstatin peptide comprising amino acids 94–119 of Sdc1 (AGEKPEEGEPVLHVEAEPGFTARDKE)
disruption of capture of IGF1R and αvβ5 integrin by Sdc1 ([1]; 1, 3 or 10 μM peptide, myeloma cell lysates): disrupts capture of IGF1R and αvβ5 integrin by Sdc1
fold less effective than SSTNIGF1R at disrupting IGF1R capture by Sdc1 ([1]; myeloma cells, relative to SSTNIGF1R): 3–10 fold
fold less effective than SSTNIGF1R at causing myeloma cell loss [2]: 3–10 fold
growth of HUVEC endothelial cells (HUVEC endothelial cells): without effect
growth of HMEC-1 endothelial cells (HMEC-1 endothelial cells): without effect
effect on tumor angiogenesis (CAG myeloma xenografts; MECA-32 staining intensity): no significant effect

SSTNIGF1R: peptide that inhibits IGF1R capture by Sdc1; comprised of amino acids 92–119 in mouse Sdc1 (LPAGEKPEEGEPVLHVEAEPGFTARDKE)
growth of mouse myeloma cells (P3X63Ag8 myeloma cells): significantly reduced
growth of HUVEC endothelial cells (HUVEC endothelial cells): inhibits the growth
growth of HMEC-1 endothelial cells (HMEC-1 endothelial cells): inhibits the growth
growth of HUVEC isolate lacking Sdc1 (HUVEC(Sdc1−)): insensitive
growth of head and neck and breast carcinoma cells [3]: reduced growth
growth of non-transformed HaCaT keratinocytes (HaCaT keratinocytes): unaffected
growth of non-transformed MCF10A breast epithelial cells [4]: unaffected
apoptosis by TUNEL assay (CAG cells; 30 μM): DNA fragmentation
apoptosis: caspase activation (ApoTox-GLO) (CAG cells; 1–30 μM): executioner caspase activation
cell viability (ApoTox-GLO) (CAG cells; 1–30 μM): significant loss of viability
increase in caspase 3/7 activity relative to vehicle (CAG myeloma cells; 30 μM SSTNIGF1R alone, 9 hr): ~5 fold
co-immunoprecipitation of ASK1 with Sdc1 (ASK1): prevented
apoptosis markers (antibody array) [5]: increased phosphorylation of p53 (Ser15), activation of JNK and activation of caspase-3
apoptosis markers (antibody array) (HUVECs): Activation of the JNK pathway and caspase-3, and a reduction in levels of IkBα
apoptosis markers (antibody array) [6]: almost identical apoptotic response
activity retained after incubation in mouse serum [7]: retains full activity
activity retained after incubation in bovine serum [8]: retains full activity
reduction of blood vessel density in residual tumors (CAG myeloma xenografts; MECA-32 staining intensity): over 90%
tumors eradicated (CAG myeloma xenografts; nude mice, CAG tumors, 8 tumors per cohort): 3 of the 8

— publication PMC5010496 (Cancer research, 2016)
